Measurements: ChEMBL document CHEMBL1153140, “Piperidyl amides as novel, potent and orally active mGlu5 receptor antagonists with anxiolytic-like activity” (Bioorg Med Chem Lett, 2010)
Converted amounts (≈) assume the structure as drawn. One block for each compound: values may come before it. The source made the active and inactive calls. The rule behind the calls is not given here.

Columns and labels:
[1] = Aqueous solubility at pH 6.8; format: physicochemical
Summary of the method: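 Solubility measured at pH 6.8 by a dissolution template potentiometric titration approach, expressed in mg/L.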

[2] = Intrinsic clearance in human liver microsomes; format: ADME, Microsome
[3] = Intrinsic clearance in rat liver microsomes; format: ADME, Microsome
[4] = biological target: T1, Metabotropic glutamate receptor 5 (Homo sapiens, UniProt P41594); test: Antagonist activity at human mGluR5 assessed as inhibition of glutamate-induced elevation of intracellular calcium concentration; format: functional, cell-based
[5] = biological target: T1, Metabotropic glutamate receptor 5; test: Antagonist activity at human mGluR5 assessed as inhibition of quisqualate-induced intracellular inositol phosphate accumulation; format: functional, cell-based
[6] = system: Rattus norvegicus; test: Anxiolytic-like activity in water-deprived rat assessed as increase in electrical shock-stimulated lick at 3 mg/kg, po administered 1 hr before test by Vogel conflict test; format: functional, organism-based; parameters: dose 3 mg/kg
[7] = organism: Rattus norvegicus; test: Anxiolytic-like activity in rat assessed as reduction in electric foot shock-induced fear-potentiation startle; format: functional, organism-based
Summary of the method: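 Rats fear-conditioned by 20 pairings of light (5 s) with footshock (0.5 mA, 0.5 s) on two successive days. On day 3, oral dosing (3–30 mg/kg, n = 10/group). 1 h later, startle to a noise burst measured with and without light, 12 presentations each; FPS taken as the difference. Multifactorial ANOVA with Dunnett post-hoc.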

[8] = system: Brain; test: Drug level in rat brain at 2 mg/kg; format: ADME, organism-based; parameters: dose 2 mg/kg; conditions: in vivo
Summary of the method: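 In a fear-potentiated startle run at 0.08–30 mg/kg po, rats were sacrificed immediately after testing. Brains were removed and drug concentration measured by HPLC, reported as mean ± SEM per dose group.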

[9] = biological target: Metabotropic glutamate receptor 1 (Homo sapiens, UniProt Q13255); test: Inhibition of human mGluR1
[10] = biological target: Metabotropic glutamate receptor 2 (Homo sapiens, UniProt Q14416); test: Inhibition of human mGluR2
[11] = biological target: Metabotropic glutamate receptor 7 (Homo sapiens, UniProt Q14831); test: Inhibition of human mGluR7
[12] = biological target: Glutamate NMDA receptor; test: Displacement of radioligand from glutamate and glycine binding site of NMDA receptor in rat brain membrane; format: cell membranes
Summary of the method: (§1)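 Radioligand displacement in rat brain membranes: AMPA (glutamate site), kainate (glutamate site) and NMDA (glutamate and glycine sites).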

[13] = Displacement of radioligand from glutamate binding site of AMPA receptor in rat brain membrane; format: cell membranes; summary of the method: as §1
[14] = Displacement of radioligand from glutamate binding site of kinate receptor in rat brain membrane; format: cell membranes; summary of the method: as §1
[15] = Second elimination Half life in Sprague-Dawley rat at 10 umol/kg, iv; format: ADME, organism-based; conditions: in vivo, read-out: beta t1/2 (converted)
Summary of the method: (§2)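 Single iv bolus of 10 µmol/kg in Sprague-Dawley rats, n = 3 per group. Plasma concentration-time profile analysed for AUC, clearance, first and second elimination half-lives, MRT and Vss. Brain/plasma AUC ratio also determined.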

[16] = biological target: Metabotropic glutamate receptor 5 (Rattus norvegicus, UniProt P31424); test: Displacement of [3H]ABP688 from mGluR5 in rat brain cortex; format: tissue-based
[17] = biological target: T1, Metabotropic glutamate receptor 5; test: Displacement of [3H]ABP688 from human recombinant mGluR5 expressed in CHO cells; format: cell-based
[18] = Cmax in Sprague-Dawley rat at 30 umol/kg, po; format: ADME, organism-based; parameters: dose 30 umol/kg, route oral; conditions: in vivo
Summary of the method: (§3)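 Sprague-Dawley rats (n = 3/group) dosed orally once at 30 µmol/kg. Plasma Cmax, Tmax and AUC determined.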

[19] = Tmax in Sprague-Dawley rat at 30 umol/kg, po; format: ADME, organism-based; conditions: in vivo; summary of the method: as §3
[20] = AUC in Sprague-Dawley rat at 30 umol/kg, po; format: ADME, organism-based; conditions: plasma; summary of the method: as §3
[21] = Oral bioavailability in Sprague-Dawley rat at 30 umol/kg; format: ADME, organism-based; conditions: in vivo; summary of the method: as §3
[22] = Ratio of drug level in brain to plasma in Sprague-Dawley rat at 30 umol/kg, po; format: ADME
Summary of the method: (§4)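 Single-dose pharmacokinetic study in Sprague-Dawley rats, n = 3 per group, given one oral or one iv bolus dose. Drug concentrations were followed over time in plasma and brain. The ratio is the brain AUC divided by the plasma AUC.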

[23] = First elimination Half life in Sprague-Dawley rat at 10 umol/kg, iv; format: ADME, organism-based; conditions: in vivo, read-out: beta t1/2 (converted); summary of the method: as §2
[24] = Mean retention time in Sprague-Dawley rat at 10 umol/kg, iv; format: ADME, organism-based; conditions: in vivo; summary of the method: as §2
[25] = Clearance in Sprague-Dawley rat at 10 umol/kg, iv; format: ADME, organism-based; conditions: in vivo; summary of the method: as §2
[26] = Volume of distribution at steady state in Sprague-Dawley rat at 10 umol/kg, iv; format: ADME, organism-based; conditions: in vivo, read-out: Vdss; summary of the method: as §2
[27] = AUC in Sprague-Dawley rat at 10 umol/kg, iv; format: ADME, organism-based; conditions: plasma; summary of the method: as §2
[28] = Ratio of drug level in brain to plasma in Sprague-Dawley rat at 10 umol/kg, iv; format: ADME; summary of the method: as §4
[29] = system: Mus musculus; test: Anxiolytic-like activity in mouse assessed as reduction of stress-induced hyperthermia at 3 to 10 mg/kg, po; format: functional, organism-based
[30] = system: Rattus norvegicus; test: Anxiolytic-like activity in water-deprived rat assessed as increase in electrical shock-stimulated lick at 10 to 30 mg/kg, po administered 1 hr before test by Vogel conflict test; format: functional, organism-based

T1 sequence (P41594 whole entry): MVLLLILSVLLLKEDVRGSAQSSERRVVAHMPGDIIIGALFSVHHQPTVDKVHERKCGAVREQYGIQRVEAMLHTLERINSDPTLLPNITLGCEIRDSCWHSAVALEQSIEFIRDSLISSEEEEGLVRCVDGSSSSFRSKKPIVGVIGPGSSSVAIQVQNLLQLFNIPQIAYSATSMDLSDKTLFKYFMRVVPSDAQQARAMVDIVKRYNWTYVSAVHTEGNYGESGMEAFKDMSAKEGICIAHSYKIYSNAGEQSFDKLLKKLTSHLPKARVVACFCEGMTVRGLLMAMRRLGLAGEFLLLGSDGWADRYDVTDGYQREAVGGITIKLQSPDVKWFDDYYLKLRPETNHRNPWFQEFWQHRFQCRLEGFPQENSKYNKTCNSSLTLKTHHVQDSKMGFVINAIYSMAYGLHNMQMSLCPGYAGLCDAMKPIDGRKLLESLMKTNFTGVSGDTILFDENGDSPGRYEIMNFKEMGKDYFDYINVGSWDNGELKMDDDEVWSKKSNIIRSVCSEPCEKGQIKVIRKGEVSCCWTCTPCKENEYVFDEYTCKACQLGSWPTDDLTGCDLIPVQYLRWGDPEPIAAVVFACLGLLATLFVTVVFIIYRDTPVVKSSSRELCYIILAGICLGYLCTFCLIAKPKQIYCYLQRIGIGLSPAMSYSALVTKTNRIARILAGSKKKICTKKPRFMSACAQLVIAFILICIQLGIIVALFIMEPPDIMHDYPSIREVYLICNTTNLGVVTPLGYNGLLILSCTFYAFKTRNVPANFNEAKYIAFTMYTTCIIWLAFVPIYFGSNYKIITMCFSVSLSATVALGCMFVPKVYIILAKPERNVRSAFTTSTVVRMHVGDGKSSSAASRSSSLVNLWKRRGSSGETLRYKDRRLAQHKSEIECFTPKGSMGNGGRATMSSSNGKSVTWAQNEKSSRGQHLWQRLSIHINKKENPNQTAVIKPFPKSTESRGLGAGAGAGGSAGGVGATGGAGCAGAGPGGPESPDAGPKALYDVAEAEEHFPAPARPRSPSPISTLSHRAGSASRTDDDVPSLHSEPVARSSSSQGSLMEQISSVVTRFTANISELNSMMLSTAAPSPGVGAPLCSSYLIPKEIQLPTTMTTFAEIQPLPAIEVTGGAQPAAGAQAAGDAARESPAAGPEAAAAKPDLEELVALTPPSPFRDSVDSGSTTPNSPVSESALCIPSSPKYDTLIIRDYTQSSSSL
Metabotropic glutamate receptor 7, sequence (Q14831 whole entry): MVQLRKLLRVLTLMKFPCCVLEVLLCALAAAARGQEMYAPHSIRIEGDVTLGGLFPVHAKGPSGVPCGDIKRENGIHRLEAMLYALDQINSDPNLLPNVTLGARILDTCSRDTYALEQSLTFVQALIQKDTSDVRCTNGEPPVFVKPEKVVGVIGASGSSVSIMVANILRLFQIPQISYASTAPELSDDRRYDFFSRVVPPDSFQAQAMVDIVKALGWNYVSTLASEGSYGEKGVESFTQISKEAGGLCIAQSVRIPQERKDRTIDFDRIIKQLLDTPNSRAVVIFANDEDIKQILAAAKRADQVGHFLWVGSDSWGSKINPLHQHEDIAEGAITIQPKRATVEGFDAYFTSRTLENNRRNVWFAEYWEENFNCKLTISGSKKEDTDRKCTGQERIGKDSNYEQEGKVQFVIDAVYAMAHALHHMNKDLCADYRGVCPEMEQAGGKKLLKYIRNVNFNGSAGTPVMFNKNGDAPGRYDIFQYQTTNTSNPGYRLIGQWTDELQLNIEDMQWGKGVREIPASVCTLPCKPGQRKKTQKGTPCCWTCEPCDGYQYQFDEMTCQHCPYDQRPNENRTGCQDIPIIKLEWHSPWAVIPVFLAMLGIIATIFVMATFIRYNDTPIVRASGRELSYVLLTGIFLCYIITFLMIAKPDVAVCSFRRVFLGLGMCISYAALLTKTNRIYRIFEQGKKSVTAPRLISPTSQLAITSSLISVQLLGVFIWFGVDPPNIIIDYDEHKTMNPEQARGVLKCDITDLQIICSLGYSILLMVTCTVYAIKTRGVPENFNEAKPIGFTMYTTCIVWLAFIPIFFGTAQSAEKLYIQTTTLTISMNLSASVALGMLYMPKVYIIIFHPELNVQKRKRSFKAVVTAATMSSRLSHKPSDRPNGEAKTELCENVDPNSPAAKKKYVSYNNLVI
Metabotropic glutamate receptor 1, sequence (Q13255 whole entry): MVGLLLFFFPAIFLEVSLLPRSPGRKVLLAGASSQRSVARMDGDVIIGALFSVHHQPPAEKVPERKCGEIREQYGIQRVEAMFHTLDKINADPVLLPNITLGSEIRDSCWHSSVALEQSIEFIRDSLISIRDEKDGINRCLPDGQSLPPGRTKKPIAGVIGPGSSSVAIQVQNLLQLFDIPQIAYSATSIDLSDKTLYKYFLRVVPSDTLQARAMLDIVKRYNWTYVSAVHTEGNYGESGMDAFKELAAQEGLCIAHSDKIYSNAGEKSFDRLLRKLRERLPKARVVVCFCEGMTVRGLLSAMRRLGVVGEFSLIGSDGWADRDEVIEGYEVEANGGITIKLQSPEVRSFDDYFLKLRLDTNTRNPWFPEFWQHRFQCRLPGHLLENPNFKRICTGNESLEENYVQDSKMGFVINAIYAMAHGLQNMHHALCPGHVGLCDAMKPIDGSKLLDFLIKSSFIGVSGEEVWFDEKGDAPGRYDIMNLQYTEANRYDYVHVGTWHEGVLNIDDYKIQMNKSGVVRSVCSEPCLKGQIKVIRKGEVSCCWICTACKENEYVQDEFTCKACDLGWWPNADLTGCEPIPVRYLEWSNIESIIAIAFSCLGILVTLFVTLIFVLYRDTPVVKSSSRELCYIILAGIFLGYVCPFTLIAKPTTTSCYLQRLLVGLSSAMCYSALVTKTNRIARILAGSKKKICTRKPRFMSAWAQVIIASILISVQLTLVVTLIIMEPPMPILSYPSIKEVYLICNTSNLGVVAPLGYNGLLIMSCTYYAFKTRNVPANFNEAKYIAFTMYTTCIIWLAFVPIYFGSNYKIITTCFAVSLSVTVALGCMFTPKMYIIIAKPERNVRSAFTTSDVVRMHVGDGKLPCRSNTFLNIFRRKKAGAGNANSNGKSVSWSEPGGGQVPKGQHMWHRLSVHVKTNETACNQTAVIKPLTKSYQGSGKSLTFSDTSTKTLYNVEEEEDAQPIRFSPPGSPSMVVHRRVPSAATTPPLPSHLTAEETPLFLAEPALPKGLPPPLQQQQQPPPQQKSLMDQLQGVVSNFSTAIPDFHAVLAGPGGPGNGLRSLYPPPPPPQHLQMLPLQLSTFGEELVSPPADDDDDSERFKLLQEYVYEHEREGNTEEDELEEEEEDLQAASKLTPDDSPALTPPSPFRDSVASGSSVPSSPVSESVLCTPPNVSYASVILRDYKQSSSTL
Metabotropic glutamate receptor 5 (Rattus norvegicus, UniProt P31424), sequence (P31424 whole entry): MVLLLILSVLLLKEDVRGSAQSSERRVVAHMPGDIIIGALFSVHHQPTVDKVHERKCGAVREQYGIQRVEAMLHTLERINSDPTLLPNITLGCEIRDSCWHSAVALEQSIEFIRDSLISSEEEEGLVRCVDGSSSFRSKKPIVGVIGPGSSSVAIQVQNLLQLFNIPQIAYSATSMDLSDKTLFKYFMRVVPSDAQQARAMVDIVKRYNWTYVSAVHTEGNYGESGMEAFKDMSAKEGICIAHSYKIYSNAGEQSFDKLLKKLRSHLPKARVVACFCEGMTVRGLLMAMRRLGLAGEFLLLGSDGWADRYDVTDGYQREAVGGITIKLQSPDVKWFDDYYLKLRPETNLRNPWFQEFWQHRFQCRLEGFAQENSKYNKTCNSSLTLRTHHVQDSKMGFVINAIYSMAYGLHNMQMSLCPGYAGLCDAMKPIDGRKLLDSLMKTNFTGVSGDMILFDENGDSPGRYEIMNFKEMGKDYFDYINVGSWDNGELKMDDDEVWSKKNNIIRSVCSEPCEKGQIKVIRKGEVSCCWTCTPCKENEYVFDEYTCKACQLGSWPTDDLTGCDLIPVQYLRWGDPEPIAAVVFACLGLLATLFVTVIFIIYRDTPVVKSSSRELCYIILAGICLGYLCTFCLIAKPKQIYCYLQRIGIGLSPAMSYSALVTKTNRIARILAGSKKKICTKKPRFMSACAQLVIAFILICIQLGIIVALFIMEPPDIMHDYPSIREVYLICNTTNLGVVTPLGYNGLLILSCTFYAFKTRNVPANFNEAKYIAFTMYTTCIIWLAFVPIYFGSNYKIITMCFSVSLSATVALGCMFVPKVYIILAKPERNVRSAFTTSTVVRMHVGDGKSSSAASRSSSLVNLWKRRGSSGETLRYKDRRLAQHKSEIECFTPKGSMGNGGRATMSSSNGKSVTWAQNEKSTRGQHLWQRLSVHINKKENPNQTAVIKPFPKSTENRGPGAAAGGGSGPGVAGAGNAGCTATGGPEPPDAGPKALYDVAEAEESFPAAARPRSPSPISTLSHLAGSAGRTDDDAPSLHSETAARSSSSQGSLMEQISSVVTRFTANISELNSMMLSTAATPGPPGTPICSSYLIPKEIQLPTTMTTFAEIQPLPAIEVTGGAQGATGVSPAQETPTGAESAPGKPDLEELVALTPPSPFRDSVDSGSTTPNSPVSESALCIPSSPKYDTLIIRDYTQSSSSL

SMILES: Cc1ccc(Nc2ncc(C(=O)N3CCCCC3)cc2Cl)cn1
solubility [1]: 150 µg/mL (≈ 453 µM)
microsomal CLint [2]: 33 µL/min/mg
microsomal CLint [3]: 48 µL/min/mg

SMILES: O=C(c1ccc(Nc2ccccc2Cl)nc1)N1CCCCC1
IC50 [4]: > 10 µM

SMILES: O=C(c1cnc(Nc2ccc(Cl)cc2)cn1)N1CCCCC1
IC50 [4]: > 10 µM

SMILES: O=C(c1ccc(Nc2ccc(Cl)cn2)nc1)N1CCCCC1
IC50 [4]: 10 µM

SMILES: CC1CCCN(C(=O)c2ccc(Oc3ccc(Cl)cc3)nc2)C1 (configuration not stated)
IC50 [4]: > 10 µM

SMILES: CN(c1ccc(Cl)cc1)c1ccc(C(=O)N2CCCCC2)cn1
IC50 [4]: > 10 µM

SMILES: CC[C@H]1CCCN(C(=O)c2cnc(Nc3ccc(C)nc3)c(Cl)c2)C1
solubility [1]: < 3 µg/mL
microsomal CLint [2]: 174 µL/min/mg
microsomal CLint [3]: 687 µL/min/mg

SMILES: Cc1ccc(Nc2ncc(C(=O)N3CCCC(C)C3)cc2Cl)cn1 (racemic)
microsomal CLint [2]: 60 µL/min/mg
microsomal CLint [3]: 38 µL/min/mg

SMILES: CCC1CCCN(C(=O)c2cnc(Nc3ccc(C)nc3)c(Cl)c2)C1 (racemic)
solubility [1]: 15 µg/mL (≈ 41.8 µM)
microsomal CLint [2]: 171 µL/min/mg
microsomal CLint [3]: 417 µL/min/mg

SMILES: CC1CCCN(C(=O)c2cc(Nc3ccc(Cl)cc3)[nH]n2)C1 (configuration not stated)
IC50 [4]: > 10 µM

SMILES: O=C(c1ccc(NC2CCCCC2)nc1)N1CCCCC1
IC50 [4]: > 10 µM

SMILES: O=C(c1ccc(Nc2cccc(Cl)c2)nc1)N1CCCCC1
IC50 [4]: > 10 µM

SMILES: CC[C@@H]1CCCN(C(=O)c2cnc(Nc3ccc(C)nc3)c(Cl)c2)C1
solubility [1]: 95 µg/mL (≈ 265 µM)
microsomal CLint [2]: 322 µL/min/mg
microsomal CLint [3]: 643 µL/min/mg

SMILES: Cc1cccc(Nc2ccc(C(=O)N3CCCCC3)cn2)n1
IC50 [4]: > 10 µM

SMILES: O=C(NC1CCCCC1)c1ccc(Nc2ccc(Cl)cc2)nc1
IC50 [4]: > 10 µM

SMILES: O=C(c1ccc(Nc2ccccc2)nc1)N1CCCCC1
IC50 [4]: 10 µM

SMILES: O=C(c1ccc(Nc2ccc(Cl)c(Cl)c2)nc1)N1CCCCC1
IC50 [4]: > 10 µM

Further compounds by falling IC50 [4], results first:

IC50 [4]: 5.4 µM
SMILES: O=C(c1ccc(Nc2ccc(Cl)cc2)nc1)N1CCCC1

IC50 [4]: 2.3 µM
SMILES: CC1CCN(C(=O)c2ccc(Nc3ccc(Cl)cc3)nc2)CC1

IC50 [4]: 2.3 µM
SMILES: Cc1ccc(Nc2ccc(C(=O)N3CCCCC3)cn2)cc1

IC50 [4]: 2.3 µM
SMILES: O=C(c1ccc(Nc2ccc(F)cc2)nc1)N1CCCCC1

IC50 [4]: 2.3 µM
SMILES: O=C(c1ccc(Nc2ccc(Cl)cc2)nc1)N1CCCCCCC1

IC50 [4]: 2.1 µM
SMILES: COc1cc(C(=O)N2CCCCC2)cnc1Nc1ccc(Cl)cc1

IC50 [4]: 1.8 µM
SMILES: COc1ccc(Nc2ccc(C(=O)N3CCCCC3)cn2)cc1

IC50 [4]: 1.6 µM
SMILES: CC1CCCN(C(=O)c2ccc(Nc3ccc(Cl)cc3)cc2)C1 (configuration not stated)

IC50 [4]: 1.4 µM
solubility [1]: 499 µg/mL (≈ 1450 µM)
microsomal CLint [2]: 39 µL/min/mg
microsomal CLint [3]: 68 µL/min/mg
SMILES: Cc1ccc(Nc2ncc(C(=O)N3CCCC[C@@H]3C)cc2Cl)cn1

IC50 [4]: 0.98 µM
SMILES: CC1CCCN(C(=O)c2cnc(Nc3ccc(Cl)cc3)nc2)C1 (configuration not stated)

IC50 [4]: 0.72 µM
SMILES: CC1CCCN(C(=O)c2ccc(Nc3ccc(Cl)cc3)nn2)C1 (configuration not stated)

IC50 [4]: 0.53 µM
SMILES: CC1CCCN(C(=O)c2ccc(Nc3ccc(Cl)cc3)nc2)C1 (racemic)

IC50 [4]: 0.46 µM
SMILES: CCN(CC)C(=O)c1ccc(Nc2ccc(Cl)cc2)nc1

IC50 [4]: 0.43 µM
SMILES: CC1CCCCN1C(=O)c1ccc(Nc2ccc(Cl)cc2)nc1 (racemic)

IC50 [4]: 0.42 µM
SMILES: Cc1ccc(Nc2ccc(C(=O)N3CCCCC3)cn2)cn1

IC50 [4]: 0.39 µM
IC50 [5]: 0.36 µM
solubility [1]: 56 µg/mL (≈ 156 µM)
microsomal CLint [2]: 216 µL/min/mg
microsomal CLint [3]: 190 µL/min/mg
SMILES: CC[C@H]1CCCCN1C(=O)c1cnc(Nc2ccc(C)nc2)c(Cl)c1

IC50 [4]: 0.31 µM
SMILES: O=C(c1ccc(Nc2ccc(Cl)cc2)nc1)N1CCCCC1

IC50 [4]: 0.25 µM
SMILES: O=C(c1ccc(Nc2ccc(Cl)cc2)nc1)N1CCCCCC1

IC50 [4]: 0.24 µM
IC50 [5]: 0.43 µM
solubility [1]: 216 µg/mL (≈ 626 µM)
microsomal CLint [2]: 44 µL/min/mg
microsomal CLint [3]: 73 µL/min/mg
SMILES: Cc1ccc(Nc2ncc(C(=O)N3CCCC[C@H]3C)cc2Cl)cn1

IC50 [4]: 0.136 µM
IC50 [5]: 0.005 µM
solubility [1]: < 3 µg/mL
microsomal CLint [2]: 227 µL/min/mg
microsomal CLint [3]: 637 µL/min/mg
SMILES: CCCCC1CCCCN1C(=O)c1cnc(Nc2ccc(C)nc2)c(Cl)c1 (racemic)

IC50 [4]: 0.11 µM
IC50 [5]: 0.09 µM
solubility [1]: 122 µg/mL (≈ 340 µM)
microsomal CLint [2]: 138 µL/min/mg
microsomal CLint [3]: 220 µL/min/mg
SMILES: CCC1CCCCN1C(=O)c1cnc(Nc2ccc(C)nc2)c(Cl)c1 (racemic)

IC50 [4]: 0.095 µM
SMILES: CC1CCCN(C(=O)c2cnc(Nc3ccc(Cl)cc3)c(Cl)c2)C1 (configuration not stated)

IC50 [4]: 0.09 µM
IC50 [5]: 0.016 µM
solubility [1]: < 3 µg/mL
microsomal CLint [2]: 224 µL/min/mg
microsomal CLint [3]: 885 µL/min/mg
SMILES: CCCC1CCCCN1C(=O)c1cnc(Nc2ccc(C)nc2)c(Cl)c1 (racemic)

Drug uptake [8]: 127 pmol/g
IC50 [9]: > 10 µM
IC50 [10]: > 10 µM
IC50 [11]: > 10 µM
IC50 [12]: > 10 µM
IC50 [13]: > 10 µM
IC50 [14]: > 10 µM
half-life [15]: 54 min
Ki [16]: 0.03 µM
IC50 [4]: 0.032 µM
IC50 [5]: 0.036 µM
solubility [1]: 58 µg/mL (≈ 162 µM)
microsomal CLint [2]: 89 µL/min/mg
microsomal CLint [3]: 87 µL/min/mg
Ki [17]: 0.038 µM
Cmax [18]: 1230 nM
Tmax [19]: 15 min
AUC [20]: 7.23 µM·h
bioavailability [21]: 54%
Kp [22]: 1.3
half-life [23]: 18 min
MRT [24]: 54 min
clearance [25]: 37.2 mL/min/kg
Vd [26]: 2 L/kg
AUC [27]: 4.48 µM·h
Kp [28]: 1.36
SMILES: CC[C@@H]1CCCCN1C(=O)c1cnc(Nc2ccc(C)nc2)c(Cl)c1
Activity [6]: inactive
Activity [7]: Dose-dependent effect
Activity [29]: Active
Activity [30]: Active
